# Assays:
# [1] = tested on: methicillin-resistant S. aureus (MRSA) (ATCC 33591); assay: microbe, parasite or virus in culture; type: cell-based, Staphylococcus aureus; details: for MIC, Gram-positive, MRSA: ATCC 33591, 18 h
# [2] = tested on: methicillin-resistant S. epidermidis (MRSE) (RP62A); assay: microbe, parasite or virus in culture; type: cell-based, Staphylococcus epidermidis; details: for MIC, Gram-positive, MRSE: methicillin-resistant (RP62A, 18 h)
# E. coli (ATCC 25922) = assay: microbe, parasite or virus in culture; type: cell-based; details: for MIC, Gram-negative, E. coli: ATCC 25922, 18 h
# [3] = tested on: P. aeruginosa (ATCC 27853); assay: microbe, parasite or virus in culture; type: cell-based, Pseudomonas aeruginosa; details: for MIC, Gram-negative, P. aeruginosa: ATCC 27853, 18 h
# MRSA [4] = assay: Time-kill assay; type: cell-based, Staphylococcus aureus; details: 1 × 10^6 CFU mL^−1, repeated three times
# Outline: (§1)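 Bacteria grown overnight in TSB at 37 °C to mid-log phase and diluted to 1 × 10^6 CFU mL−1. Incubated with test compound at several concentrations, with suspensions plated on agar at set time points. Plates incubated 20 h at 37 °C before colony counting. Assay repeated three times.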
# E. coli [5] = assay: Time-kill assay; type: cell-based; details: 2 × MIC; 1 × 10^6 CFU mL^−1; repeated three times
# Outline: as §1
# MRSA [6] = assay: Fluorescence microscopy; type: cell-based, Staphylococcus aureus; details: 12 μg mL^−1, 2 h, 37 °C
# Outline: (§2)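 Mid-log cultures grown at 37 °C, diluted to 1 × 10^6 CFU mL−1, exposed to test compound for 2 h at 37 °C alongside untreated controls. Cells pelleted at 3000 rpm for 15 min at 4 °C and PBS-washed. Stained with DAPI (10 μg mL−1) for 15 min on ice in the dark, washed twice, then stained the same way with PI (5 μg mL−1). Imaged under oil immersion.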
# E. coli [7] = assay: Fluorescence microscopy; type: cell-based; details: 12 μg mL^−1, 2 h, 37 °C
# Outline: as §2
# MRSA [8] = assay: Bacterial membrane depolarization assay, DiSC3; type: cell-based, Staphylococcus aureus; details: 1 × MIC, 2 × MIC and 4 × MIC; concentration-dependent; repeated three times with duplicates
# E. coli [9] = assay: Bacterial membrane depolarization assay, DiSC3; type: cell-based; details: 1 × MIC, 2 × MIC and 4 × MIC; concentration-dependent; repeated three times with duplicates
# MRSA [10] = assay: Transmission electron microscopy; type: cell-based, Staphylococcus aureus; details: 12 μg mL^−1, 2 h, TSB, 37 °C
# Outline: (§3)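 Mid-log bacteria exposed to test compound in TSB for 2 h at 37 °C, with untreated samples as controls. Cells pelleted at 3000 rpm for 15 min, washed four times in PBS, resuspended in deionized water. A drop placed on carbon-coated Cu grids, excess blotted off, dried about 1 h. Imaged by TEM at 60 kV.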
# E. coli [11] = assay: Transmission electron microscopy; type: cell-based; details: 12 μg mL^−1, 2 h, TSB, 37 °C
# Outline: as §3
# E. coli [12] = assay: Outer membrane permeability assay; type: cell-based; details: 1 × MIC; 37 °C, 1 h; percent uptake relative to 16 mM melittin
# MRSA [13] = type: cell-based, Staphylococcus aureus; details: 48 h, 0.094 μg mL^−1
# E. coli [14] = type: cell-based; details: 48 h, 0.188 μg mL^−1
# [15] = HPLC retention time as estimate of amphiphilicity; type: physicochemical; details: HPLC data of Table S2 in ESI, which is not in the material
compound,measurement,setting,value
"O=C(O)c1cn(C2CC2)c2cc(N3CCNCC3)c(F)cc2c1=O [Ciprofloxacin, reference compound]",MIC,"[1]; Staphylococcus aureus, ATCC33591|MRSA, 18 h, read-out: MIC, Gram-positive, MRSA",0.75 to 1.5 µg/mL
same,MIC,"[2]; Staphylococcus epidermidis, MRSE, 18 h, read-out: MIC, Gram-positive, MRSE",0.75 to 1.5 µg/mL
same,MIC,"E. coli (ATCC 25922); Escherichia coli, ATCC25922, 18 h, read-out: MIC, Gram-negative, E. coli",0.75 to 1.5 µg/mL
same,MIC,"[3]; Pseudomonas aeruginosa, ATCC27853, 18 h, read-out: MIC, Gram-negative, P. aeruginosa",1.5 to 3 µg/mL
CCCCCCCCCCCCCCCC(=O)NCCCC[C@H](NC(=O)c1cc(NC(=O)CN(C[C@H](CCCCN)NC(=O)[C@@H](N)CCCCN)S(=O)(=O)c2ccccc2)cc(NC(=O)CN(C[C@H](CCCCN)NC(=O)[C@@H](N)CCCCN)S(=O)(=O)c2ccccc2)c1)C(N)=O [Compound 2],"MIC, Gram-positive, MRSA",[1],6 to 12.5 µg/mL
same,"MIC, Gram-negative, E. coli",E. coli (ATCC 25922),6 to 12.5 µg/mL
CCCCCCCCCCCC(=O)NCCCC[C@H](NC(=O)c1cc(NC(=O)CN(C[C@H](CCCCN)NC(=O)[C@@H](N)CCCCN)S(=O)(=O)c2ccc(Cl)cc2)cc(NC(=O)CN(C[C@H](CCCCN)NC(=O)[C@@H](N)CCCCN)S(=O)(=O)c2ccc(Cl)cc2)c1)C(N)=O [Compound 17],"MIC, Gram-positive, MRSA",[1],3 to 6 µg/mL
same,"MIC, Gram-positive, MRSE",[2],3 to 6 µg/mL
same,"MIC, Gram-negative, E. coli",E. coli (ATCC 25922),3 to 6 µg/mL
same,"MIC, Gram-negative, P. aeruginosa",[3],3 to 6 µg/mL
same,Time to complete killing of MRSA,MRSA [4]; 2 × MIC,≤ 6 h
same,Time to eradicate MRSA,MRSA [4]; 8 × MIC,roughly 2 h
same,Time to complete killing of E. coli,E. coli [5],≤ 6 h
same,Membrane integrity of MRSA by DAPI/PI fluorescence,MRSA [6],compromised
same,Membrane integrity of E. coli by DAPI/PI fluorescence,E. coli [7],compromised
same,"Membrane depolarization of MRSA, DiSC3(5) fluorescence",MRSA [8],dramatic enhancement of fluorescence intensity
same,"Membrane depolarization of E. coli, DiSC3(5) fluorescence",E. coli [9],dramatic enhancement of fluorescence intensity
same,MRSA cell membrane morphology by TEM,MRSA [10],membranes have been damaged
same,E. coli cell membrane morphology by TEM,E. coli [11],membranes have been damaged
same,Permeabilization of E. coli outer membrane (NPN uptake),E. coli [12],more than 50%
same,Inhibition of biofilm formation of MRSA,MRSA [13],~50%
same,Inhibition of biofilm formation of E. coli,E. coli [14],around 40%
same,"HPLC retention time (RT), estimate of amphiphilicity",[15],19.70 min
CCCCCCCCCCCC(=O)NCCCC[C@H](NC(=O)c1cc(NC(=O)CN(C[C@H](CCCCN)NC(=O)[C@@H](N)CCCCN)S(=O)(=O)c2ccccc2)cc(NC(=O)CN(C[C@H](CCCCN)NC(=O)[C@@H](N)CCCCN)S(=O)(=O)c2ccccc2)c1)C(N)=O [Compound 1],"MIC, Gram-positive, MRSA",[1],3 to 6 µg/mL
same,"MIC, Gram-positive, MRSE",[2],3 to 6 µg/mL
same,"MIC, Gram-negative, E. coli",E. coli (ATCC 25922),3 to 6 µg/mL
same,"MIC, Gram-negative, P. aeruginosa",[3],6 to 12.5 µg/mL

# — paper PMC8903075 (Biomaterials science, 2021)
